Results from ChEMBL document CHEMBL3739264, “Synthesis and bio-evaluation of novel quinolino-stilbene derivatives as potential anticancer agents” (Bioorg Med Chem, 2015).
Activity calls are given as the source filed them. The calls are words filed in the database; no cut-off is given here.

What was measured:
HeLa [1] = assay: Cell cycle arrest in human HeLa cells assessed as accumulation at G2/M phase at 6 uM after 24 hrs by flow cytometry analysis relative to control; type: functional
Procedure, shortened: (§1)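 About 1 × 10^6 cells per plate seeded overnight, then treated with compound and harvested at set times. Cells fixed in 75% ethanol at -20°C for 12-24 h and stained 1 h with 100 µg/ml PI, 100 µg/ml RNase A and 0.3% NP-40 in PBS. DNA content measured by flow cytometry; phase fractions compared with sham-treated cells.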

HeLa [2] = assay: Cell cycle arrest in human HeLa cells assessed as accumulation at sub-G1 phase at 6 uM after 48 hrs by flow cytometry analysis relative to control; type: functional; procedure, shortened: as §1
HeLa [3] = assay: Cell cycle arrest in human HeLa cells assessed as accumulation at G0-G1 phase at 6 uM after 48 hrs by flow cytometry analysis relative to control; type: functional; procedure, shortened: as §1
HeLa [4] = assay: Cell cycle arrest in human HeLa cells assessed as accumulation at S phase at 6 uM after 48 hrs by flow cytometry analysis relative to control; type: functional; procedure, shortened: as §1
HeLa [5] = assay: Cell cycle arrest in human HeLa cells assessed as accumulation at G2/M phase at 6 uM after 48 hrs by flow cytometry analysis relative to control; type: functional; procedure, shortened: as §1
HeLa [6] = assay: Cell cycle arrest in human HeLa cells assessed as accumulation at G0-G1 phase at 6 uM after 72 hrs by flow cytometry analysis relative to control; type: functional; procedure, shortened: as §1
HeLa [7] = assay: Cell cycle arrest in human HeLa cells assessed as accumulation at S phase at 6 uM after 72 hrs by flow cytometry analysis relative to control; type: functional; procedure, shortened: as §1
HeLa [8] = assay: Cell cycle arrest in human HeLa cells assessed as accumulation at G2/M phase at 6 uM after 72 hrs by flow cytometry analysis relative to control; type: functional; procedure, shortened: as §1
MDA-MB-231 [9] = assay: Cell cycle arrest in human MDA-MB-231 cells assessed as accumulation at G0-G1 phase at 6 uM after 12 hrs by flow cytometry analysis relative to control; type: functional; procedure, shortened: as §1
MDA-MB-231 [10] = assay: Cell cycle arrest in human MDA-MB-231 cells assessed as accumulation at S phase at 6 uM after 12 hrs by flow cytometry analysis relative to control; type: functional; procedure, shortened: as §1
MDA-MB-231 [11] = assay: Cell cycle arrest in human MDA-MB-231 cells assessed as accumulation at sub-G1 phase at 6 uM after 24 hrs by flow cytometry analysis relative to control; type: functional
Procedure, shortened: (§2)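 Cells seeded overnight at about 1 × 10^6 per plate, treated next morning, and harvested at set times. Fixed in 75% ethanol at -20°C for 12-24 h, then stained 1 h in PBS with 0.3% NP-40, 100 µg/ml RNase A and 100 µg/ml propidium iodide. Phase distribution read from DNA content by flow cytometry against sham-treated cells.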

MDA-MB-231 [12] = assay: Cell cycle arrest in human MDA-MB-231 cells assessed as accumulation at sub-G1 phase at 6 uM after 48 hrs by flow cytometry analysis relative to control; type: functional; procedure, shortened: as §2
MDA-MB-231 [13] = assay: Cell cycle arrest in human MDA-MB-231 cells assessed as accumulation at S phase at 6 uM after 48 hrs by flow cytometry analysis relative to control; type: functional; procedure, shortened: as §1
MDA-MB-231 [14] = assay: Cell cycle arrest in human MDA-MB-231 cells assessed as accumulation at G2/M phase at 6 uM after 48 hrs by flow cytometry analysis relative to control; type: functional; procedure, shortened: as §1
MDA-MB-231 [15] = assay: Cell cycle arrest in human MDA-MB-231 cells assessed as accumulation at S phase at 6 uM after 72 hrs by flow cytometry analysis relative to control; type: functional; procedure, shortened: as §1
MDA-MB-231 [16] = assay: Cell cycle arrest in human MDA-MB-231 cells assessed as accumulation at G2/M phase at 6 uM after 72 hrs by flow cytometry analysis relative to control; type: functional; procedure, shortened: as §1
[17] = Cell cycle arrest in human MCF10A cells assessed as accumulation at sub-G1 phase at 6 uM after 12 hrs by flow cytometry analysis relative to control; type: functional, cell-based; settings: MCF-10A; procedure, shortened: as §1
[18] = Cell cycle arrest in human MCF10A cells assessed as accumulation at G0-G1 phase at 6 uM after 12 hrs by flow cytometry analysis relative to control; type: functional, cell-based; settings: MCF-10A; procedure, shortened: as §1
[19] = Cell cycle arrest in human MCF10A cells assessed as accumulation at G2/M phase at 6 uM after 12 hrs by flow cytometry analysis relative to control; type: functional, cell-based; settings: MCF-10A; procedure, shortened: as §1
[20] = Cell cycle arrest in human MCF10A cells assessed as accumulation at G2/M phase at 6 uM after 24 hrs by flow cytometry analysis relative to control; type: functional, cell-based; settings: MCF-10A; procedure, shortened: as §1
[21] = Cell cycle arrest in human MCF10A cells assessed as accumulation at sub-G1 phase at 6 uM after 72 hrs by flow cytometry analysis relative to control; type: functional, cell-based; settings: MCF-10A; procedure, shortened: as §1
HeLa [22] = assay: Induction of apoptosis in human HeLa cells assessed as popcorn like morphology at 6 uM after 48 hrs by time lapse microscopy analysis; type: functional, cell-based
Procedure, shortened: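 Treated HeLa cells were followed by time-lapse microscopy, with images taken at set time points.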

HeLa [23] = assay: Induction of mitosis arrest in human HeLa cells assessed as condensation of chromosome at 6 uM after 12 hrs using DAPI staining by immunofluorescence microscopic analysis; type: functional, cell-based
Procedure, shortened: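 HeLa cells on coverslips treated 12 h, fixed in ice-cold methanol at -20°C. Stained with anti-α-tubulin and anti-lamin A (primary 1:200 overnight at 4°C, fluorescent secondary 1 h) and DAPI for DNA. Mitotic morphology scored by fluorescence microscopy.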

Tubulin (Homo sapiens) = Tubulin (Homo sapiens) (UniProt P68371+Q9H4B7+P0DPH7+P68366+Q13509+Q71U36+P04350+Q3ZCM7+P07437+P68363+Q9BQE3+Q6PEY2+Q13885+Q9BVA1+Q9BUF5); assay: Inhibition of tubulin (unknown origin) polymerization at 6 to 12 uM measured every 1 min for 1 hr by automated plate reader analysis; type: protein-complex assay
Procedure, shortened: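 Cell-free assay: 4 mg/ml tubulin in 80 mM PIPES, 2 mM MgCl2, 0.5 mM EGTA, 1 mM GTP, 10% glycerol, pH 6.9, added to wells with ligand pre-warmed 2-3 min at 37°C. A340 read every min for 1 h.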

MCF7 = assay: Antiproliferative activity against human MCF7 cells after 72 hrs by SRB assay; type: functional, cell-based; settings: MCF7, 72 h
Procedure, shortened: (§3)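 Cells seeded at 4,000-5,000/well for 16 h, then exposed 72 h to serial dilutions of compound in DMSO; sham DMSO as 100% and TCA-treated wells as 0%. IC50 from sigmoidal dose-response curves; two biological replicates, four technical each.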

[24] = Antiproliferative activity against human MCF10A cells after 72 hrs by SRB assay; type: cell-based; settings: MCF-10A
Procedure, shortened: as §3, with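 “0%. Fixed in 10% TCA at 4°C for 1 h, stained with 0.4% SRB for 30 min, dye solubilised in 10 mmol Tris pH 10.5, read at 540 nm.” for “0%.”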

HeLa [25] = assay: Cell cycle arrest in human HeLa cells assessed as accumulation at sub-G1 phase at 6 uM after 12 hrs by flow cytometry analysis relative to control; type: functional; procedure, shortened: as §1
HeLa [26] = assay: Cell cycle arrest in human HeLa cells assessed as accumulation at G0-G1 phase at 6 uM after 12 hrs by flow cytometry analysis relative to control; type: functional; procedure, shortened: as §1
HeLa [27] = assay: Decrease of Wee-1 level in human HeLa cells at 6 uM after 48 hrs by Western blot analysis

FC(F)(F)c1cccc(/C=C\c2cc3ccccc3nc2Cl)c1
Activity (HeLa [1]): 56.9%
Activity (HeLa [2]): 40.6%
Activity (HeLa [3]): 20.8%
Activity (HeLa [4]): 12.9%
Activity (HeLa [5]): 23.9%
Activity (HeLa [6]): 22.9%
Activity (HeLa [7]): 17.7%
Activity (HeLa [8]): 12.1%
Activity (MDA-MB-231 [9]): 22.2%
Activity (MDA-MB-231 [10]): 18.2%
Activity (MDA-MB-231 [11]): 12.8%
Activity (MDA-MB-231 [12]): 23.8%
Activity (MDA-MB-231 [13]): 15.4%
Activity (MDA-MB-231 [14]): 18.6%
Activity (MDA-MB-231 [15]): 14.2%
Activity (MDA-MB-231 [16]): 14.4%
Activity [17]: 3.4%
Activity [18]: 31.3%
Activity [19]: 11.4%
Activity [20]: 8.3%
Activity [21]: 12.1%
Activity (HeLa [22]): Active
Activity (HeLa [23]): Active
inhibition (Tubulin (Homo sapiens)): Active
IC50 (MCF7): 3.53 µM
IC50 [24]: 6.01 µM
Activity (HeLa [25]): 3.6%
Activity (HeLa [26]): 8%
Activity (HeLa [27]): Active
